Experimental data taken from PMC3288537 (ACS Chemical Biology, 2011).

Key:
SHP2 = biological target: T1, SHP2 (Homo sapiens, UniProt Q06124); experiment: Dose-response OMFP phosphatase assay, SHP2; type: biochemical; settings: read-out: IC50 SHP2; OMFP substrate
T1 sequence (Q06124 1-593): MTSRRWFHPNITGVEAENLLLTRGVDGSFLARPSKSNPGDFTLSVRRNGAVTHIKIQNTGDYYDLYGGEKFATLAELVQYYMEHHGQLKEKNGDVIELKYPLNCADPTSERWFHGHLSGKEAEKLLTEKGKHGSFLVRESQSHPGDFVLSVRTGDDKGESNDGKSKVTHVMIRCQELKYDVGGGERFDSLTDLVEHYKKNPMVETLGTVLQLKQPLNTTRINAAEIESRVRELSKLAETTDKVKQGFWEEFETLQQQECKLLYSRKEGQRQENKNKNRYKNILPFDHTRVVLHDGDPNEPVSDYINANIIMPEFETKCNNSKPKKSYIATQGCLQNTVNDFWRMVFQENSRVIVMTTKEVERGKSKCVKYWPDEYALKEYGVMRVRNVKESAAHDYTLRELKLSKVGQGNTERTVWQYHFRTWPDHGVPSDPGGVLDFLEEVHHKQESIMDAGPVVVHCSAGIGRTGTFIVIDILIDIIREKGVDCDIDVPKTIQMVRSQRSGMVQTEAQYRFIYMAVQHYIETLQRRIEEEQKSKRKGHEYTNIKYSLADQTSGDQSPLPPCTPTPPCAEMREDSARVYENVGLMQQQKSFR
Summary of the method: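 Ten-point 2-fold dilution series of test compound prepared in DMSO. Fluorescence (ex 485/em 528 nm) read in kinetic mode over 10 min; progress-curve slopes taken as activity. IC50 by nonlinear regression (sigmoidal, variable slope).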

PTP1B = biological target: T2, PTP1B (Homo sapiens, UniProt P18031); experiment: Dose-response OMFP phosphatase assay, PTP1B; type: biochemical; settings: read-out: IC50 PTP1B; OMFP substrate
T2 sequence (P18031 1-435): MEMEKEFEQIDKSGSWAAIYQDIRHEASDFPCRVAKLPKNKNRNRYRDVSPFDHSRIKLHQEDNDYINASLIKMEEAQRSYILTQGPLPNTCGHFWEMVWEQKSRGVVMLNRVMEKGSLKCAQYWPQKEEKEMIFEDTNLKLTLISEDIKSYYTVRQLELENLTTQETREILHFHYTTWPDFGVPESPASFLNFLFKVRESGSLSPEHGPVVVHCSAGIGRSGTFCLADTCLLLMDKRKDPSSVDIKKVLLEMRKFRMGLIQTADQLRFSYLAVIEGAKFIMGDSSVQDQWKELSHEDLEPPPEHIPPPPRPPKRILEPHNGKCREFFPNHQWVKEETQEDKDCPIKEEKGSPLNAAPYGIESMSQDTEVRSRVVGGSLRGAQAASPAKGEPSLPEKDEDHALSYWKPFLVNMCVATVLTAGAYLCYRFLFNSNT

MKP-3 = biological target: T3, MKP-3 (Homo sapiens, UniProt Q16828); experiment: Dose-response OMFP phosphatase assay, MKP-3; type: biochemical; settings: read-out: IC50 MKP-3; OMFP substrate
T3 sequence (Q16828 1-381): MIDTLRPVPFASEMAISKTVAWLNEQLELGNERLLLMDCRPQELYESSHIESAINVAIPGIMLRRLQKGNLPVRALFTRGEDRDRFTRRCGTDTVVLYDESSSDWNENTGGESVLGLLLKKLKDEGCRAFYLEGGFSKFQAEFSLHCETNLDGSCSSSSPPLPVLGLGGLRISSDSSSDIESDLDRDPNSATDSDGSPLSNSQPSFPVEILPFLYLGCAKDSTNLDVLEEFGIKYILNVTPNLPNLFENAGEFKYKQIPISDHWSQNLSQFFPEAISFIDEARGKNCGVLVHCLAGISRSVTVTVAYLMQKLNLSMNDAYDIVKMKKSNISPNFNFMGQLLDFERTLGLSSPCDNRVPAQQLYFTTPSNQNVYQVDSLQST

STEP = biological target: T4, STEP (Homo sapiens, UniProt P54829); experiment: Dose-response OMFP phosphatase assay, STEP; type: biochemical; settings: read-out: IC50 STEP; OMFP substrate
T4 sequence (P54829 1-565): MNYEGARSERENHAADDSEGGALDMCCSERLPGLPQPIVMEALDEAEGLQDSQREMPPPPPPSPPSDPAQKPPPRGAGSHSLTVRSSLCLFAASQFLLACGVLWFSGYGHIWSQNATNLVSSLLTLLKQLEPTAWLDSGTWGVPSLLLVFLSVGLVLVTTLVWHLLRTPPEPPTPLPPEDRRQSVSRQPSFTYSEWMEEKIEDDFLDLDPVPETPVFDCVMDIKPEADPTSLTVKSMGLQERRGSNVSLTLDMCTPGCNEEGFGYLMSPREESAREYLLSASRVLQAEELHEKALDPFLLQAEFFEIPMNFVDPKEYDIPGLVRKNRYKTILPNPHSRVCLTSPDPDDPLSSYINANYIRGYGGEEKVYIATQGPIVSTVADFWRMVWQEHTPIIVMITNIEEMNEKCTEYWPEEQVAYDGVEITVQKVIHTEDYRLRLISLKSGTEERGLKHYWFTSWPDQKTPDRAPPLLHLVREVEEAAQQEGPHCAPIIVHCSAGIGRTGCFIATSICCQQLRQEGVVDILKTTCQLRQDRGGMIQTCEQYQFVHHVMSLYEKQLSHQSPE

[1] = system: ERK1/2 and p38 phosphorylation in Jurkat TAg T cells; experiment: Immunoblot of pERK1/2, pp38 and pMEK in TCR-stimulated Jurkat TAg T cells; type: cell-based, human
Summary of the method: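 Jurkat TAg T cells preincubated with test compound or DMSO (0.2% in time course) for 45 min at 37°C, then stimulated with OKT3 at 500 ng mL-1 for 5 min. Cells lysed at once, or washed and held in fresh RPMI 1640 for set times. Immunoblotted for phospho-ERK1/2, p38 and MEK; bands normalised to total protein (time course also to GAPDH). Mean ± SEM; Student's t-test; 3–4 independent experiments.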

VHR = VHR (Homo sapiens, UniProt P51452); experiment: Dose-response OMFP phosphatase assay, VHR; type: biochemical; settings: read-out: IC50 VHR; OMFP substrate
[2] = 4 μM preincubation, before TCR stimulation, stimulated DMSO = 100%
[3] = 4 μM, OKT3 stimulation, DMSO = 100%
[4] = 4 μM, up to 2 h after TCR stimulation
[5] = 40 μM, 45 min preincubation, OKT3 5 min, vs DMSO

Chain of VHR (P51452 whole entry, species assumed): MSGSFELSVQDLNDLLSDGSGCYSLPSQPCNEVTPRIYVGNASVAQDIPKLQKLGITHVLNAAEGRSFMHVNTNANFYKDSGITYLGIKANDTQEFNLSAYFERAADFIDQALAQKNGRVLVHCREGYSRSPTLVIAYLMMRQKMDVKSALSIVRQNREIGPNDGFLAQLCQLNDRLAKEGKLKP

O=C(O)c1ccccc1-c1ccc(/C=c2\sc3nc4cc(Br)cnc4n3c2=O)o1 [Compound 1]
IC50 (SHP2): 1.1 µM | IC50 (PTP1B): 1.7 µM | IC50 (MKP-3): 5.2 µM | IC50 (STEP): 6.3 µM | basal pERK1/2 phosphorylation level [1, 2]: 22.0 ± 2.5% | basal pp38 phosphorylation level [1, 2]: 55.0 ± 5.8% | pERK1/2 level after TCR stimulation [1, 3]: 134.3 ± 4.9% | pp38 level after TCR stimulation [1, 3]: 125.5 ± 4.0% | time course of pERK1/2 levels after stimulation [1, 4]: remained constant up to 1 h after stimulation | time course of pp38 levels after stimulation [1, 4]: remained unchanged | pERK1/2 levels [1, 5]: augmented | pMEK levels (activation of MEK) [1, 5]: unchanged | pp38 levels [1, 5]: augmented | pMEK levels in dose-response ([1]; concentrations as high as 40 μM): not affected | IC50 (VHR): 1.9 µM
